NPY Y1 blocker: antagonists of human neuropeptide Y receptor Y1. inhibition, % at 3.6 µM. P25929. 200,000 tested, 1% active. HEK293-CNG Y1 cells, membrane potential fluorescence; NPY at EC95, then isoproterenol. AID 1040;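 active means inhibition above the campaign mean inhibition of all tested compounds plus 3 SD, cut at about 20% in these data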;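 further: 0% = DMSO wells given NPY plus isoproterenol and 100% = isoproterenol alone without NPY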
Target sequence (P25929 whole entry, looked up): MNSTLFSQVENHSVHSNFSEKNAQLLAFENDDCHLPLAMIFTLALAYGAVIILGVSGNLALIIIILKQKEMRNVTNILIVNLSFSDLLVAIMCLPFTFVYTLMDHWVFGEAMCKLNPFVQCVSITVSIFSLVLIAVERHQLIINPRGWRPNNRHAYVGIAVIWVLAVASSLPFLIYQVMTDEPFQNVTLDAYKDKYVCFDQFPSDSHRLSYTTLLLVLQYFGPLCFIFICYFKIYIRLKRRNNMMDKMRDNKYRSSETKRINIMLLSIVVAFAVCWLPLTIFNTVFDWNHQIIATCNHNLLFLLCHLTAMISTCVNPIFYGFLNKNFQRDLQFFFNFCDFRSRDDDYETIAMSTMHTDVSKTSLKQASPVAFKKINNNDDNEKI
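Material: Y1- and CNG-channel-expressing HEK293 cells / Probe or stimulus: NPY 25 nM then isoproterenol 1 µM plus Ro 20-1724 25 µM / Doses: 3.6 µM single dose, DMSO 0.4% / Schedule: compound incubation 1 h at room temperature, readout 45 min post-stimulation / Signal: membrane potential fluorescence / Benchmarks: isoproterenol-only wells as full block versus NPY-plus-isoproterenol wells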
NPY Y2 blocker: NPY-Y2 (human) receptor antagonism; P49146; NPY-Y2 expressing cells, antagonist mode; 140,000 tested, 0.99% active; inhibition, % at 2.7 µM;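 further: 0% = vehicle with agonist challenge and 100% = reference antagonist with challenge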
Target sequence (P49146 whole entry, looked up): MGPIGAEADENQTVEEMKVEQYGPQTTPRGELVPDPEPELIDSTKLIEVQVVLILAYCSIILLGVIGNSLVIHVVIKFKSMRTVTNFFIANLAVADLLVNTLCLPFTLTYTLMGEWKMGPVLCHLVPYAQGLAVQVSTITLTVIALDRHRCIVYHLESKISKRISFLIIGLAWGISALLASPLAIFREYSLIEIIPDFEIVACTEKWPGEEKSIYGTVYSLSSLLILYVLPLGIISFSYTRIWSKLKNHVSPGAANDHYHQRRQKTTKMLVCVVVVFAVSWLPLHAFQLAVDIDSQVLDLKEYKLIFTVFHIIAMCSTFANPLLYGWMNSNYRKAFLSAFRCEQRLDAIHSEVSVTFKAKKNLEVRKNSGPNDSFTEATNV
NPY1 pot ag: potentiates or activates human NPY-Y1 receptor | P25929 | activation, % at 3.6 µM | AID 1304 | 220,000 tested, 0.37% active | NPY-Y1 expressing cells, potentiator/agonist activation; in the data active means activation above about 33%, passing the limit was not always enough;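 further: cells stimulated with NPY at EC10 then isoproterenol at EC100; 0% = low agonist plus stimulus and 100% = saturating agonist plus stimulus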
NPY-Y2 PAM-ag: potentiates or activates human NPY-Y2 receptor; cells expressing NPY-Y2, potentiator/agonist read-out; activation, % at 3.6 µM; 220,000 tested, 0.45% active; AID 1359; in the data active means activation above about 27%;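 further: cells stimulated with NPY near EC25 plus isoproterenol at EC100; 0% = vehicle plus submaximal agonist and 100% = vehicle plus saturating agonist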
NPY1 antag conf: human NPY-Y1 antagonism, confirmation. shares compounds with NPY Y1 blocker. HEK293-CNG NPY-Y1, membrane potential fluorescence, cAMP; NPY challenge against isoproterenol-raised cAMP. inhibition, % at 3.6 µM. 1,200 tested, 21% active. AID 1254; in the data active means inhibition above about 20%;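 further: 0% = vehicle with agonist plus stimulus and 100% = stimulus alone without agonist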
NPY-Y2 antag ct: antagonizes human NPY-Y2, counter-screen to NPY-Y1 antagonists; shares compounds with NPY Y1 blocker; HEK293 NPY-Y2 CNG membrane potential fluorescence, antagonism; cells given NPY, then isoproterenol; inhibition, % at 3.6 µM; 1,200 tested, 28% active; AID 1255;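 further: 0% = DMSO with agonist challenge and 100% = reference antagonist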
Numbers without * were called inactive; nt = no result given. An excerpt weighted towards active compounds, which were near 1.8% of everything screened. Unless noted, no stated cut-off is given here; in the data, active means inhibition above about 17%; inactive means the rest.

SMILES | NPY Y1 blocker | NPY Y2 blocker | NPY1 pot ag | NPY-Y2 PAM-ag | NPY1 antag conf | NPY-Y2 antag ct
CC(C)(C)c1ccc(CN(Cc2ccccc2)C(c2ccccn2)c2nnnn2C(C)(C)C)cc1 (stereo not given) | 0.2 | 0.9 | 3.4 | -10.2 | nt | nt
Cc1cccc(NC(=O)c2cc(Cl)nc3ccccc23)c1 | 24.1* | 15.5 | -106.5 | -57.8 | 7.8 | 12.2
CC(=O)Nc1ccccc1O | 2.5 | -0.1 | -0.3 | 4.9 | nt | nt
Cc1ncoc1C(=O)N1CCCC(C(=O)c2ccc(C(F)(F)F)cc2)C1 (stereo not given) | 4.6 | nt | -7.5 | -0.4 | nt | nt
CCC(Oc1ccc2ccccc2c1)C(=O)O (stereo not given) | 21.4* | 12.0 | -0.7 | -30.7 | 6.7 | 7.0
Cc1ccc(-n2cccn2)c(CN2CCC(CO)(CCc3ccccc3)CC2)c1 | 44.6* | nt | -28.9 | -15.3 | 19.8 | 19.4*
CCN(c1ccc(N=Cc2c(O)n(Cc3ccc(OC)cc3)c(=O)c3ccccc23)cc1)C(C)C | 1.5 | nt | 1.2 | 5.8 | nt | nt
COc1ccc(-c2nnc(SCc3ccccc3)n2N)cc1 | 1.0 | 0.0 | 2.6 | -29.3 | nt | nt
CCC(=O)N(CCC(c1ccc(C)cc1)c1ccco1)Cc1ccco1 (stereo not given) | nt | nt | -10.3 | -3.8 | nt | nt
Cc1cc(Nc2ccccc2)nc(NCc2ccccc2)n1 | 5.1 | 16.5 | -23.7 | -17.1 | nt | nt
O=C(NCc1ccco1)C(c1ccncc1)N(C(=O)Cc1cccs1)c1ccccc1 (stereo not given) | 4.9 | nt | 0.8 | -14.4 | nt | nt
COn1c(SCc2ccc(Cl)cc2)nc2ccccc2c1=O | 38.3* | 10.2 | -52.1 | -15.8 | 27.1* | 21.2*
O=C(c1cccc(C(F)(F)F)c1)N1CCc2c([nH]c3ccccc23)C1C(F)(F)F (stereo not given) | nt | nt | 13.4 | 5.6 | nt | nt
Cc1cc(C)cc(C(=O)NCC(=O)OC(C)C(=O)N(C)c2ccccc2)c1 (stereo not given) | 5.7 | nt | 18.0 | 11.8 | nt | nt
CC1CCC(C(C)C)C(OC(=O)Cn2c(-c3ccc(Br)cc3)[n+](C)c3ccccc32)C1 (stereo not given) | 44.3* | nt | -11.3 | -13.0 | 36.5* | 40.5*
COc1ccc(/C=C/C(=O)C2(O)CCCCC2)cc1OC | -5.3 | nt | 5.0 | 2.2 | nt | nt
O=C(O)CCc1ccc(-c2ccc(Br)cc2)o1 | 23.3* | 10.5 | -29.8 | -10.9 | 11.5 | 13.2
Cc1ccc(Nc2nc(N)nc(-c3oc4ccccc4c3C)n2)cc1 | 24.5* | nt | -19.2 | -30.4 | 5.5 | 29.9*
CC(=O)C1=NN(c2ccc(Cl)cc2)C(c2ccc3c(c2)OCO3)N(C(C)=O)N1C (stereo not given) | nt | nt | -7.5 | 6.5 | nt | nt
COC(=O)c1ccc(CSc2nc3c(c(=O)n2-c2ccc(F)cc2)SCC3)o1 | 21.4* | 8.2 | 2.8 | -8.2 | 7.0 | 5.4
COc1ccccc1CN1C[C@@H]2C[C@@H](C3=Cc4cc(Cl)ccc4OC3)N3CCC[C@@]23C1=O | 24.3* | nt | -17.6 | -19.2 | 18.8 | 12.8
O=C(Nc1cccc(F)c1)N1CCCC(CNS(=O)(=O)Cc2ccccc2)C1 (stereo not given) | 5.6 | nt | -4.7 | -10.2 | nt | nt
Cc1ccc(C(C)C)c(OCc2nn(CC(=O)c3ccc(OC(F)F)cc3)c3[n+]2CCCCC3)c1 | 31.5* | nt | -20.5 | -11.2 | 19.8 | 16.1
O=[N+]([O-])c1ccc(C2CCCC/C2=N\OCc2cccc(F)c2)c([N+](=O)[O-])c1 (stereo not given) | 30.7* | 0.3 | -37.4 | -12.1 | 11.3 | 11.3
CCCCC(CCC(=O)Nc1ccccc1C(=O)OCC)C(=O)O (stereo not given) | 23.1* | 11.5 | -15.9 | -64.0 | 11.4 | 12.7
SMILES | NPY Y1 blocker | NPY Y2 blocker | NPY1 pot ag | NPY-Y2 PAM-ag | NPY1 antag conf | NPY-Y2 antag ct
COCCCNc1nc(SCc2ccccc2)nc2sc3c(c12)CCC3 | 21.1* | 2.0 | -70.6 | -22.8 | 29.8* | 46.1*
Nc1ccc(N=Nc2ccccc2)c(N)n1 | 2.3 | -0.8 | 5.1 | 18.3 | nt | nt
C1=C(c2ccccc2)Nc2ccccc2N=C1c1ccccc1 | 24.9* | 15.0 | -19.0 | -6.0 | 18.3 | 10.2
O=C(O)c1cc(/C=C/c2ccc(N3CCOCC3)cc2)nc2ccccc12 | 8.3 | nt | -4.2 | 16.9 | nt | nt
CCN(CC)S(=O)(=O)c1cc(C)ccc1SC | 1.8 | 3.9 | -3.3 | 8.7 | nt | nt
COc1cccc(-c2noc(C3CCCN(S(=O)(=O)c4cccc(Cl)c4C)C3)n2)c1 (stereo not given) | 29.9* | 6.0 | 1.6 | -4.7 | 11.0 | 13.4
O=C(COC(=O)CCC(=O)c1ccc(Cl)cc1)NCc1ccco1 | 22.1* | nt | -23.7 | -23.5 | 5.2 | 3.6
Cc1ccc(C)c(Cn2nnc3c(=O)[nH]c(C(=O)NCC4CCCO4)nc32)c1 (stereo not given) | 0.9 | 6.4 | -7.0 | -10.1 | nt | nt
O=C(CN1CCN(C2CCCCC2)CC1)Nc1ccccc1-c1ccccc1 | 21.5* | 16.6 | -35.7 | -15.2 | 6.1 | 11.5
CC(C)c1ccc(N(CC(=O)NCC2CCCO2)C(=O)Cn2nnc(-c3cccs3)n2)cc1 (stereo not given) | -2.3 | nt | -24.0 | -12.2 | nt | nt
CCN(CC)S(=O)(=O)c1ccc2c(c1)c(=O)c(C(=O)NCc1ccco1)cn2C | 0.5 | nt | 10.5 | 6.1 | nt | nt
O=C(CC(=O)c1cccc([N+](=O)[O-])c1)Nc1ccccc1Cl | -0.1 | nt | 24.0 | 5.0 | nt | nt
O=C1N(Cc2cccc(Cl)c2)C[C@@H]2C[C@@H](c3cccn3-c3nccs3)N3CCC[C@@]123 | 26.3* | nt | -27.0 | -24.6 | 4.1 | 6.1
O=C(COC(=O)CCC(=O)c1ccc(Cl)cc1)NCCc1ccccc1 | 10.0 | nt | 0.7 | -18.7 | nt | nt
COc1ccc(C2c3c(ncn(Cc4ccco4)c3=N)Oc3ccc4ccccc4c32)cc1 (stereo not given) | 18.1 | 14.5 | -8.7 | -9.9 | nt | nt
O=C(COC(=O)CCSc1ccc(Cl)cc1)NCc1ccccc1 | 21.8* | 14.6 | -25.6 | -11.6 | 8.1 | 9.5
Cc1nc(-c2cccc(NS(=O)(=O)c3ccc4ccccc4c3)c2)cs1 | 32.2* | 15.2 | -24.9 | -33.2 | 8.8 | 9.6
CC(C)(C)N(NC(=O)Nc1ccc(F)cc1)C(=O)c1ccccc1 | 2.5 | 2.7 | -12.3 | 13.8 | nt | nt
COc1cc(C(C)=O)ccc1Oc1ncnc2c1cnn2-c1ccc(F)cc1 | 1.8 | 2.9 | 5.5 | -2.4 | nt | nt
COc1ccc(-c2cc(C(=O)N3CCCc4ccccc43)no2)cc1 | 6.2 | 4.9 | -13.9 | -9.6 | nt | nt
Cc1ccc(NC(=O)C(c2ccccc2)C2CCCC2)cc1 (stereo not given) | 24.5* | 4.7 | -33.3 | 1.8 | 6.9 | 4.8
CCOC(=O)c1ccc(N2C(=O)C(CC(N)=O)N(CCc3ccc(OC)c(OC)c3)C2=S)cc1 (stereo not given) | -4.4 | nt | 20.4 | 12.7 | nt | nt
Cc1noc(C)c1CSc1nc2[nH]ncc2c(=O)n1-c1ccccc1 | 21.1* | 6.5 | -1.8 | -17.8 | 8.0 | 14.6
Cc1ccc(NC(=S)N(CCN(C)C)Cc2cc3cc(C)cc(C)c3[nH]c2=O)cc1 | 24.9* | 6.8 | -10.7 | -10.9 | 1.3 | 7.6
O=[N+]([O-])c1cccc(COc2ncnc3cc([N+](=O)[O-])ccc23)c1 | nt | nt | 27.1 | 11.8 | nt | nt
O=C(c1cc(COc2ccc(F)cc2Cl)on1)N1CCc2ccccc2C1 | 30.8* | nt | -38.9 | -8.5 | 13.2 | 13.4
COC(=O)/C(=C/c1cn(C)c2ccccc12)[N+](=O)[O-] | -6.5 | 1.0 | 19.7 | 2.4 | nt | nt

High-throughput results from PubChem BioAssay.
